Reference: ChEMBL document CHEMBL4387708, “Enhancement of Benzothiazoles as Pteridine Reductase-1 Inhibitors for the Treatment of Trypanosomatidic Infections” (J Med Chem, 2019)

Tests used:
Cytochrome P450 1A2 = molecular target: T1, Cytochrome P450 1A2 (Homo sapiens, UniProt P05177); experiment: Inhibition of human CYP1A2 expressed in baculovirus infected insect cells using beetle D-luciferin as substrate preincubated for 30 mins followed by NADPH addition and measured after 30 mins by CYP450-Glo assay
T1 sequence (P05177 whole entry): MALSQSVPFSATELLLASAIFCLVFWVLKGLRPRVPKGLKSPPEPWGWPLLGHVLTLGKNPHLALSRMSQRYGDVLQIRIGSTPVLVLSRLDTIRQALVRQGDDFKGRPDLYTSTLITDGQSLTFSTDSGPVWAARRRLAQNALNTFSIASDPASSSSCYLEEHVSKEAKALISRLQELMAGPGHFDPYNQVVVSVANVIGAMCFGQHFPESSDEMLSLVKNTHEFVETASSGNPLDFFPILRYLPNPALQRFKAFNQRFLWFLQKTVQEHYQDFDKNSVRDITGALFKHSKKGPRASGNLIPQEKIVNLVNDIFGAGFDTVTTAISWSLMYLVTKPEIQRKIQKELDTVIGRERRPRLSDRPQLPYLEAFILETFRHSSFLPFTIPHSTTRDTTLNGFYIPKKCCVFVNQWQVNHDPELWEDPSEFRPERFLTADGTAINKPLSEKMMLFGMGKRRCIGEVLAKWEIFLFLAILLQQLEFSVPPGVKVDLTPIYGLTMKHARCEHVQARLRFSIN

Trypanosoma brucei [1] = experiment: Inhibition of PTR1 in Trypanosoma brucei bloodstream forms assessed as potentiation of methotrexate-induced parasitic cell growth inhibition by measuring potentiation index at 10 uM measured after 72 hrs by resazurin-based fluorescence assay relative to control (methotrexate); assay type: functional
Summary of the method: (§1)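 Bloodstream-form T. brucei resazurin assay: 72 h at 37 °C, 5% CO₂, then fluorescence at ex 540/em 620 nm. Benzothiazole was tested at 10 μM alone and with 4 μM methotrexate. The index is the combination's activity divided by the sum of the activities of 10 μM benzothiazole and 4 μM methotrexate given separately.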

Cytochrome P450 2C9 = Cytochrome P450 2C9 (Homo sapiens, UniProt P11712); experiment: Inhibition of human CYP2C9 expressed in baculovirus infected insect cells using beetle D-luciferin as substrate preincubated for 30 mins followed by NADPH addition and measured after 30 mins by CYP450-Glo assay
[2] = Mitochondrial toxicity in human 786-O cells measured after 6 hrs by MitoTracker Red chloromethyl-X-rosamine based assay; assay type: cell-based, 786-0
Trypanosoma brucei [3] = experiment: Inhibition of PTR1 in Trypanosoma brucei bloodstream forms assessed as potentiation of methotrexate-induced parasitic cell growth inhibition at 10 uM measured after 72 hrs by resazurin-based fluorescence assay (reference value: 19 +/- 6%); summary of the method: as §1
Trypanosoma cruzi = experiment: Growth inhibition of trypomastigote form of Trypanosoma cruzi Y infected in human U2OS cells at 50 uM measured after 72 hrs by DRAQ5 DNA dye based confocal microscopic analysis relative to control; assay type: organism-based; details: for inhibition at 50 µM: Trypanosoma cruzi, Y, U2OS, read-out: GI; for growth inhibition (GI): trypanosoma cruzi, 50 µM
[4] = Cytotoxicity against human THP1 cells after 72 hrs by MTT assay; assay type: cell-based, THP-1; details: read-out: NOAEL
[5] = Selectivity ratio of IC50 for Leishmania major pteridine reductase 1 to IC50 for N-terminal His-tagged Trypanosoma brucei pteridine reductase 1
[6] = Inhibition of N-terminal His-tagged Trypanosoma brucei pteridine reductase 1 using di-hydrobiopterine as substrate measured at 1 min interval for 50 mins in presence of NADPH
Summary of the method: (§2)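 Photometric PTR1 assay with NADPH and dihydrobiopterin substrate. H₄B formation is coupled non-enzymatically to cytochrome c reduction, read as signal increase at 550 nm.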

Pteridine reductase 1 = molecular target: T2, Pteridine reductase 1 (Leishmania major, UniProt Q01782); experiment: Inhibition of Leishmania major pteridine reductase 1 using di-hydrobiopterine as substrate in presence of NADPH; details: read-out: IC50; summary of the method: as §2
T2 sequence (Q01782 whole entry): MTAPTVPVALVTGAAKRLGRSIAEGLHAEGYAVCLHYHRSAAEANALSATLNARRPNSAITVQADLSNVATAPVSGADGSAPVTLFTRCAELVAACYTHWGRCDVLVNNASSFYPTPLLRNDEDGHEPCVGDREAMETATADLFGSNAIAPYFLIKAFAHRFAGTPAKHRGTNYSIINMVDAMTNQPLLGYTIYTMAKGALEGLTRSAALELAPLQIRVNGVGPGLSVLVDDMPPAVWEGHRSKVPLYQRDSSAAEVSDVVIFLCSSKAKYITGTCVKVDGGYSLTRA

Cytochrome P450 2D6 = Cytochrome P450 2D6 (Homo sapiens, UniProt P10635); experiment: Inhibition of human CYP2D6 expressed in baculovirus infected insect cells using beetle D-luciferin as substrate preincubated for 30 mins followed by NADPH addition and measured after 30 mins by CYP450-Glo assay
Cytochrome P450 3A4 = Cytochrome P450 3A4 (Homo sapiens, UniProt P08684); experiment: Inhibition of human CYP3A4 expressed in baculovirus infected insect cells using beetle D-luciferin as substrate preincubated for 30 mins followed by NADPH addition and measured after 30 mins by CYP450-Glo assay
[7] = molecular target: T3, Pteridine reductase 1 (Leishmania major) (UniProt Q01782); experiment: Inhibition of Leishmania major pteridine reductase 1 at 50 uM using di-hydrobiopterine as substrate in presence of NADPH relative to control; summary of the method: as §2
T3 sequence (whole entry): T2 sequence (Q01782 whole entry)

Trypanosoma brucei [8] = experiment: Growth inhibition of Trypanosoma brucei bloodstream forms at 10 uM measured after 72 hrs by resazurin-based fluorescence assay relative to control; assay type: organism-based; details: Trypanosoma brucei, read-out: GI
[9] = Cytotoxicity against human A549 cells after 48 hrs by Celltiter-glo assay; assay type: cell-based
Trypanosoma brucei [10] = experiment: Inhibition of N-terminal His-tagged Trypanosoma brucei pteridine reductase 1 at 50 uM using di-hydrobiopterine as substrate measured at 1 min interval for 50 mins in presence of NADPH relative to control; summary of the method: as §2
[11] = molecular target: Voltage-gated inwardly rectifying potassium channel KCNH2 (Homo sapiens, UniProt Q12809); experiment: Displacement of Tracer Red from human ERG by fluorescence polarization assay
Cytochrome P450 2C19 = Cytochrome P450 2C19 (Homo sapiens, UniProt P33261); experiment: Inhibition of human CYP2C19 expressed in baculovirus infected insect cells using beetle D-luciferin as substrate preincubated for 30 mins followed by NADPH addition and measured after 30 mins by CYP450-Glo assay
Leishmania infantum = experiment: Growth inhibition of luciferase expressing Leishmania infantum axenic amastigotes infected in human THP1 cells at 10 uM measured after 72 hrs by steady-glo luminescence assay relative to control; assay type: organism-based; details: for growth inhibition (GI): leishmania infantum, 72 h, 10 µM; for inhibition at 10 µM: Leishmania infantum, THP-1, 72 h, read-out: GI
[12] = Cytotoxicity against human U2OS cells assessed as reduction in cell number; assay type: cell-based

Cytochrome P450 2C9, sequence (P11712 whole entry): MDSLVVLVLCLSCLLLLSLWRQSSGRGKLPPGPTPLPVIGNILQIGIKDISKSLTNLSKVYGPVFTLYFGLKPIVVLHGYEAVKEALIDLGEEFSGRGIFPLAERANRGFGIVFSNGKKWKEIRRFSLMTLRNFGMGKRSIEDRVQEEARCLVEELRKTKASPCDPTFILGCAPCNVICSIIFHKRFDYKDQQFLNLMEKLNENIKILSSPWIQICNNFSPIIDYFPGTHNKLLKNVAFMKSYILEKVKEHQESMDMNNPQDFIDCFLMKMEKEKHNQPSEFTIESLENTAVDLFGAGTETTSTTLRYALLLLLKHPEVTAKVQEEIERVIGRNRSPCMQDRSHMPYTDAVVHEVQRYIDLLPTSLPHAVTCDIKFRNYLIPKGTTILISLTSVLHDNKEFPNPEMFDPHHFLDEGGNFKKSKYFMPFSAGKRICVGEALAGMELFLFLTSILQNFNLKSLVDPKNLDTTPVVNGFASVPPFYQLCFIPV
Cytochrome P450 2C19, sequence (P33261 whole entry): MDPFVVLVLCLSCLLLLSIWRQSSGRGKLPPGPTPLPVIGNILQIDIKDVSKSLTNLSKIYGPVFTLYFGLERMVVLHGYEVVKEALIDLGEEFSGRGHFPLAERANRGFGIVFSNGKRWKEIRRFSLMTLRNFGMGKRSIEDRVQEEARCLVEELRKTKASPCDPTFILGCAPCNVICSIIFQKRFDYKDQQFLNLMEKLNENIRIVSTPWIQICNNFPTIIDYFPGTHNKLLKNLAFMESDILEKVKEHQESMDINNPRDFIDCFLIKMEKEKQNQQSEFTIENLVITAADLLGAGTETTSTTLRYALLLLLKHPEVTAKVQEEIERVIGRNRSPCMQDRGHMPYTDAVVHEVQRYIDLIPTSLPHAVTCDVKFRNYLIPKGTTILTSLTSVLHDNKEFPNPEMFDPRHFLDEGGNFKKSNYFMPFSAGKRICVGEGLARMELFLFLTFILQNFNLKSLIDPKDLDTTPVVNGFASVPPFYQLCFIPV
Cytochrome P450 2D6, sequence (P10635 whole entry): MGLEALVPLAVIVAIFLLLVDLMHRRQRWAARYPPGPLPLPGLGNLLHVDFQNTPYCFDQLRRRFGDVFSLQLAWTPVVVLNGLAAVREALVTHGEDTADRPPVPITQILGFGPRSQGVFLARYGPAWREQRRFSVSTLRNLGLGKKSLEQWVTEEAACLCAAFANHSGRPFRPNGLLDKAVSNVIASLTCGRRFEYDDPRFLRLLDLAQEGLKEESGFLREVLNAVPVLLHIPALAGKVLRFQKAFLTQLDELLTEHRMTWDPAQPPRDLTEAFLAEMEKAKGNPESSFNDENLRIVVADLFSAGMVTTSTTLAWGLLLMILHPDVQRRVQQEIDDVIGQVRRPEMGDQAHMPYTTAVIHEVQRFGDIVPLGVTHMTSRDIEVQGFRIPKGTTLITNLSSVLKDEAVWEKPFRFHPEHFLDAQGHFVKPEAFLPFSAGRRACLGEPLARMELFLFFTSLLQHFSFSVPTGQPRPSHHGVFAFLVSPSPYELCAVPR
Cytochrome P450 3A4, sequence (P08684 whole entry): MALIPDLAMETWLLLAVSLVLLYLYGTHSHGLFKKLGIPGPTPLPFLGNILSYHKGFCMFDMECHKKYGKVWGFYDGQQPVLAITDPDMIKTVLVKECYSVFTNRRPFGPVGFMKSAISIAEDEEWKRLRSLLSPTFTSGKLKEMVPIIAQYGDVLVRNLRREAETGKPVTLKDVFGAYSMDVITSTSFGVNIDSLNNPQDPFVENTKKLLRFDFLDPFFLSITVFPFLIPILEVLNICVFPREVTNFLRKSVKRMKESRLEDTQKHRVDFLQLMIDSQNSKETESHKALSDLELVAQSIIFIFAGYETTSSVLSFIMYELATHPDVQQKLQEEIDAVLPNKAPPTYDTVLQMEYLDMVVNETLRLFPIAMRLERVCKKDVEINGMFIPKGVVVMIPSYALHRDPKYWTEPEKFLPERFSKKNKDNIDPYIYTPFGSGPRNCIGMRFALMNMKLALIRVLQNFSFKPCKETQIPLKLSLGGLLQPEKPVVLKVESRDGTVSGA
Voltage-gated inwardly rectifying potassium channel KCNH2, sequence (Q12809 whole entry): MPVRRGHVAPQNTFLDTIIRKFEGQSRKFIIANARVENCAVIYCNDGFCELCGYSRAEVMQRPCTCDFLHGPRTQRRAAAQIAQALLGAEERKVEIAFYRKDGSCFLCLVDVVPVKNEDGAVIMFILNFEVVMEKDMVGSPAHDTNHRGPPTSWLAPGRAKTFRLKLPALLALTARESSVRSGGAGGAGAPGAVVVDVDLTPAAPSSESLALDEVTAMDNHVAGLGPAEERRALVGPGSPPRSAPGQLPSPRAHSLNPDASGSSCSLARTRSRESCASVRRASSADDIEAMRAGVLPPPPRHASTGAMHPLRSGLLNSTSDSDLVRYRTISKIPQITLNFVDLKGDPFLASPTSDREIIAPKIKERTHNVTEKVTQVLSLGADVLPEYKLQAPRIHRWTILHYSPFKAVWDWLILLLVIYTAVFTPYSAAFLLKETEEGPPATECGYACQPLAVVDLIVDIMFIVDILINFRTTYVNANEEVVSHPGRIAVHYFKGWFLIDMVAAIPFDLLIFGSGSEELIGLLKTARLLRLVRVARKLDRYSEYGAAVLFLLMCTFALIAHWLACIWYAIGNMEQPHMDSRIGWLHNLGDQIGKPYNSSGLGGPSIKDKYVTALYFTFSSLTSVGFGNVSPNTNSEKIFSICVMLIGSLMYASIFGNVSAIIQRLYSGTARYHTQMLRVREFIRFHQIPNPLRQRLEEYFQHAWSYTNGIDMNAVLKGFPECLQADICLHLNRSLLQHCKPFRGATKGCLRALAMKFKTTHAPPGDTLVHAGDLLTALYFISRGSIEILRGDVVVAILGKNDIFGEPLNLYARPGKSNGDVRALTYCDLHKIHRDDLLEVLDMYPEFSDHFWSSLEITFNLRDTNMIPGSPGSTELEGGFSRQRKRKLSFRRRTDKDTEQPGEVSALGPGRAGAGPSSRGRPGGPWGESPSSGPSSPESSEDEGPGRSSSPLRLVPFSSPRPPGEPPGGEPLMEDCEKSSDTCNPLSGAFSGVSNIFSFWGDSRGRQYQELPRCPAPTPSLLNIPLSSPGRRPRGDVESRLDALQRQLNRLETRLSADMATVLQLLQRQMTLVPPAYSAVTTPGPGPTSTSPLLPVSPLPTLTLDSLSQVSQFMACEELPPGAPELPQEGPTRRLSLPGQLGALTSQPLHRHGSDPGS

Nc1nc2ccc(SC(F)(F)F)cc2s1
IC50 (Cytochrome P450 1A2): > 25 µM | Ratio (Trypanosoma brucei [1]): 1.1 | IC50 (Cytochrome P450 2C9): > 25 µM | IC50 at 6 h [2]: > 25 µM | growth inhibition (GI) (Trypanosoma brucei [3]): 33% | inhibition at 50 µM (Trypanosoma cruzi): 37.4% | MNTC at 72 h [4]: 10 to 25 µM | Ratio IC50 [5]: 2 to 100 | IC50 [6]: 0.5 µM | IC50 (Pteridine reductase 1): 1.9 µM | IC50 (Cytochrome P450 2D6): > 25 µM | IC50 (Cytochrome P450 3A4): > 25 µM | inhibition [7]: > 60% | inhibition at 10 µM (Trypanosoma brucei [8]): 11% | GI50 at 48 h [9]: < 10 µM | inhibition (Trypanosoma brucei [10]): > 60% | IC50 [11]: 10 to 25 µM | IC50 (Cytochrome P450 2C19): > 25 µM | growth inhibition (GI) (Leishmania infantum): Non-Toxic | GI50 [12]: > 25 µM

N#Cc1ccc(CSc2ccc3nc(N)sc3c2)cc1
IC50 (Cytochrome P450 1A2): > 25 µM | Ratio (Trypanosoma brucei [1]): 1.3 | IC50 (Cytochrome P450 2C9): 10 to 25 µM | IC50 at 6 h [2]: < 10 µM | growth inhibition (GI) (Trypanosoma brucei [3]): 63% | inhibition at 50 µM (Trypanosoma cruzi): 27.3% | MNTC at 72 h [4]: > 25 µM | Ratio IC50 [5]: 2 to 100 | IC50 [6]: 0.35 µM | IC50 (Pteridine reductase 1): 12.4 µM | IC50 (Cytochrome P450 2D6): < 10 µM | IC50 (Cytochrome P450 3A4): < 10 µM | inhibition [7]: > 60% | inhibition at 10 µM (Trypanosoma brucei [8]): 29 to 35% | GI50 at 48 h [9]: > 25 µM | inhibition (Trypanosoma brucei [10]): > 60% | IC50 (Cytochrome P450 2C19): < 10 µM | growth inhibition (GI) (Leishmania infantum): Non-Toxic | GI50 [12]: > 25 µM

Nc1nc2ccc(C(=O)NC(c3ccccc3)c3ccccc3)cc2s1
IC50 (Cytochrome P450 1A2): > 25 µM | IC50 (Cytochrome P450 2C9): < 10 µM | IC50 at 6 h [2]: > 25 µM | inhibition at 50 µM (Trypanosoma cruzi): 37.8% | MNTC at 72 h [4]: > 25 µM | Ratio IC50 [5]: 2 to 100 | IC50 [6]: 18.5 µM | IC50 (Pteridine reductase 1): 88.5 µM | IC50 (Cytochrome P450 2D6): < 10 µM | IC50 (Cytochrome P450 3A4): < 10 µM | inhibition [7]: > 60% | inhibition at 10 µM (Trypanosoma brucei [8]): 10% | GI50 at 48 h [9]: > 25 µM | inhibition (Trypanosoma brucei [10]): > 60% | IC50 [11]: > 25 µM | IC50 (Cytochrome P450 2C19): < 10 µM | inhibition at 10 µM (Leishmania infantum): 15% | GI50 [12]: > 25 µM

Nc1nc2c(C(=O)NCc3ccc(Cl)c(Cl)c3)cc(O)c(O)c2s1
IC50 (Cytochrome P450 1A2): > 25 µM | IC50 (Cytochrome P450 2C9): > 25 µM | IC50 at 6 h [2]: > 25 µM | inhibition at 50 µM (Trypanosoma cruzi): 18.3% | MNTC at 72 h [4]: > 25 µM | Ratio IC50 [5]: 2 to 100 | IC50 [6]: 32.3 µM | IC50 (Pteridine reductase 1): 36.8 µM | IC50 (Cytochrome P450 2D6): < 10 µM | IC50 (Cytochrome P450 3A4): < 10 µM | inhibition [7]: > 60% | inhibition at 10 µM (Trypanosoma brucei [8]): 16% | GI50 at 48 h [9]: > 25 µM | inhibition (Trypanosoma brucei [10]): > 60% | IC50 [11]: > 25 µM | IC50 (Cytochrome P450 2C19): > 25 µM | growth inhibition (GI) (Leishmania infantum): Non-Toxic | GI50 [12]: > 25 µM

N#Cc1ccc(CS(=O)(=O)c2ccc3nc(N)sc3c2)cc1
IC50 (Cytochrome P450 1A2): > 25 µM | Ratio (Trypanosoma brucei [1]): 1.5 | IC50 (Cytochrome P450 2C9): > 25 µM | IC50 at 6 h [2]: > 25 µM | growth inhibition (GI) (Trypanosoma brucei [3]): 48% | growth inhibition (GI) (Trypanosoma cruzi): Non-Toxic | MNTC at 72 h [4]: > 25 µM | Ratio IC50 [5]: 2 to 100 | IC50 [6]: 3 µM | IC50 (Cytochrome P450 2D6): < 10 µM | IC50 (Cytochrome P450 3A4): < 10 µM | inhibition [7]: 55.5% | inhibition at 10 µM (Trypanosoma brucei [8]): 9 to 13% | GI50 at 48 h [9]: > 25 µM | inhibition (Trypanosoma brucei [10]): > 60% | IC50 [11]: > 25 µM | IC50 (Cytochrome P450 2C19): 10 to 25 µM | growth inhibition (GI) (Leishmania infantum): Non-Toxic | GI50 [12]: > 25 µM

Nc1nc2ccc(C(=O)NCc3ccc(Cl)c(Cl)c3)cc2s1
IC50 (Cytochrome P450 1A2): > 25 µM | IC50 (Cytochrome P450 2C9): > 25 µM | IC50 at 6 h [2]: < 10 µM | growth inhibition (GI) (Trypanosoma cruzi): Non-Toxic | MNTC at 72 h [4]: > 25 µM | Ratio IC50 [5]: 2 to 100 | IC50 [6]: 5.4 µM | IC50 (Pteridine reductase 1): 15.3 µM | IC50 (Cytochrome P450 2D6): < 10 µM | IC50 (Cytochrome P450 3A4): < 10 µM | inhibition [7]: > 60% | inhibition at 10 µM (Trypanosoma brucei [8]): 5% | GI50 at 48 h [9]: > 25 µM | inhibition (Trypanosoma brucei [10]): > 60% | IC50 [11]: > 25 µM | IC50 (Cytochrome P450 2C19): < 10 µM | inhibition at 10 µM (Leishmania infantum): 5% | GI50 [12]: > 25 µM

Nc1nc2ccc(C(=O)NCc3ccccc3[N+](=O)[O-])cc2s1
IC50 (Cytochrome P450 1A2): > 25 µM | IC50 (Cytochrome P450 2C9): > 25 µM | IC50 at 6 h [2]: < 10 µM | inhibition at 50 µM (Trypanosoma cruzi): 19% | MNTC at 72 h [4]: > 25 µM | Ratio IC50 [5]: 2 to 100 | IC50 [6]: 6.46 µM | IC50 (Pteridine reductase 1): 3.51 µM | IC50 (Cytochrome P450 2D6): > 25 µM | IC50 (Cytochrome P450 3A4): < 10 µM | inhibition [7]: > 60% | inhibition at 10 µM (Trypanosoma brucei [8]): 18% | GI50 at 48 h [9]: > 25 µM | inhibition (Trypanosoma brucei [10]): > 60% | IC50 [11]: > 25 µM | IC50 (Cytochrome P450 2C19): > 25 µM | growth inhibition (GI) (Leishmania infantum): Non-Toxic | GI50 [12]: > 25 µM
